A short description of this experiment: Binding affinity to Escherichia coli BL21 (DE3) IspF at 10 degC in pH 7 sodium phosphate buffer by SPR binding assay. A digest of the protocol: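 Recombinant E. coli IspF expressed in BL21(DE3), >95% pure, amine-coupled to CM5 chip at ~100 μg/mL in 10 mM acetate pH 5.5 (4500–5500 RU). Ligands 0.1 μM–10 mM in 50 mM sodium phosphate pH 7, 2 mM MgCl, 30 μL/min, 10 °C; triplicate injections, blank-subtracted.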
(In general: Surface plasmon resonance follows binding to a sensor surface in real time, without labels.)

Usually Kd stands for the free concentration of one partner at which half of the binding sites on the other are occupied at equilibrium, for simple one-to-one binding. Consider `O=C(O)CCCC(=O)Nc1ccc2c(c1)OCO2`, for which the Kd result is “Not Active”.
Take `Nc1nnc(-c2nonc2N)o1`: the Kd result was “Not Active”.
Turning to `Nc1ccn([C@H]2O[C@@H](CO)[C@H]3OP(=O)(O)O[C@H]32)c(=O)n1` (mixture of isomers), for the setting “read-out: Kd”, the Kd came out at 20.5 mM.
As to `NC(=O)CSc1cc(N)nc(N)n1`, the Kd entry was “Not Active”.

(Values after ChEMBL document CHEMBL1153426, “A structure-based approach to ligand discovery for 2C-methyl-D-erythritol-2,4-cyclodiphosphate synthase: a target for antimicrobial therapy” (J Med Chem, 2009).)
